In ChEMBL document CHEMBL1268822, “Synthesis and biological evaluation of indolyl glyoxylamides as a new class of antileishmanial agents” (Bioorg Med Chem Lett, 2010):

Assays:
[1] = Toxicity in mouse J774A1 cells; type: cell-based, J774.A1
Leishmania donovani = test: Antileishmanial activity against Leishmania donovani amastigotes infected in mouse J774A1 cells assessed as inhibition of parasite growth after 72 hrs by luciferase reporter gene assay; type: functional, organism-based; details: J774.A1, 72 h
In short: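 J774A.1 macrophages seeded at 4 × 10⁴ cells/well in RPMI-1640 with 10% fetal calf serum, 37 °C CO₂, 24 h. Stationary-phase promastigotes then added at 4 × 10⁵/well and left to convert to intracellular amastigotes. Medium replaced with compound at 0.62–40 µM for 72 h at 37 °C. Steady Glo luciferase luminescence, growth inhibition relative to untreated controls.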

[2] = (§1) Selectivity index, ratio of CC50 for mouse J774A1 cells to IC50 for Leishmania donovani amastigotes; type: functional, J774.A1
In short: (§2)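 Ratio of CC50 in J-774 A-1 cells to IC50 against L. donovani amastigotes.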

J774.A1 = test: as §1; type: functional; in short: as §2

## CCc1ccc([C@H]2c3[nH]c4ccccc4c3C[C@H](C(=O)OC)N2C(=O)C(=O)c2c[nH]c3ccc(Br)cc23)cc1
[1]
  CC50: 9.48 µM
Leishmania donovani
  IC50: 5.86 µM
[2]
  Selectivity Index: 1.62

## sodium stibogluconate
J774.A1
  Selectivity Index: 5.53

## COC(=O)[C@@H]1Cc2c([nH]c3ccccc23)[C@@H](c2ccccc2Br)N1C(=O)C(=O)c1c[nH]c2ccc(Br)cc12
[1]
  CC50: 7.25 µM
Leishmania donovani
  IC50: 4.09 µM
[2]
  Selectivity Index: 1.77

## COC(=O)[C@@H]1Cc2c([nH]c3ccccc23)[C@@H](c2ccccc2Br)N1C(=O)C(=O)c1c[nH]c2ccccc12
[1]
  CC50: 30.1 µM
Leishmania donovani
  IC50: 3.79 µM
[2]
  Selectivity Index: 7.94

## COC(=O)[C@@H]1Cc2c([nH]c3ccccc23)[C@H](c2ccc(C)cc2)N1C(=O)C(=O)c1c[nH]c2ccc(Br)cc12
[1]
  CC50: 10.1 µM
Leishmania donovani
  IC50: 5.18 µM
[2]
  Selectivity Index: 1.95

## COC(=O)[C@H]1Cc2c([nH]c3ccccc23)[C@@H](c2ccc(C(C)C)cc2)N1C(=O)C(=O)c1c[nH]c2ccc(Br)cc12
[1]
  CC50: 7.77 µM
Leishmania donovani
  IC50: 3.91 µM
[2]
  Selectivity Index: 1.99

## CCc1ccc([C@@H]2c3[nH]c4ccccc4c3C[C@H](C(=O)OC)N2C(=O)C(=O)c2c[nH]c3ccc(Br)cc23)cc1
[1]
  CC50: 11.6 µM
Leishmania donovani
  IC50: 5.36 µM
[2]
  Selectivity Index: 2.17

## COC(=O)[C@@H]1Cc2c([nH]c3ccccc23)[C@@H](c2ccc(Cl)cc2)N1C(=O)C(=O)c1c[nH]c2ccc(Br)cc12
[1]
  CC50: 7.64 µM
Leishmania donovani
  IC50: 4.02 µM
[2]
  Selectivity Index: 1.9

## COC(=O)[C@@H]1Cc2c([nH]c3ccccc23)[C@@H](c2ccc(C)cc2)N1C(=O)C(=O)c1c[nH]c2ccc(Br)cc12
[1]
  CC50: 8.83 µM
Leishmania donovani
  IC50: 4.79 µM
[2]
  Selectivity Index: 1.84

## CCc1ccc([C@@H]2c3[nH]c4ccccc4c3C[C@H](C(=O)OC)N2C(=O)C(=O)c2c[nH]c3ccccc23)cc1
[1]
  CC50: 163 µM
Leishmania donovani
  IC50: 5.17 µM
[2]
  Selectivity Index: 31.48

## CCc1ccc([C@H]2c3[nH]c4ccccc4c3C[C@H](C(=O)OC)N2C(=O)C(=O)c2c[nH]c3ccccc23)cc1
[1]
  CC50: 30.9 µM
Leishmania donovani
  IC50: 8.04 µM
[2]
  Selectivity Index: 3.84

## COC(=O)[C@@H]1Cc2c([nH]c3ccccc23)[C@@H](c2ccc(C)cc2)N1C(=O)C(=O)c1c[nH]c2ccccc12
[1]
  CC50: 34.4 µM
Leishmania donovani
  IC50: 6.79 µM
[2]
  Selectivity Index: 5.07

## COC(=O)[C@H]1Cc2c([nH]c3ccccc23)[C@H](c2ccc(C(C)C)cc2)N1C(=O)C(=O)c1c[nH]c2ccccc12
[1]
  CC50: 15.1 µM
Leishmania donovani
  IC50: 6.02 µM
[2]
  Selectivity Index: 2.51

## COC(=O)[C@@H]1Cc2c([nH]c3ccccc23)[C@@H](c2ccc(Cl)cc2)N1C(=O)C(=O)c1c[nH]c2ccccc12
[1]
  CC50: 11.3 µM
Leishmania donovani
  IC50: 4.36 µM
[2]
  Selectivity Index: 2.6

## COC(=O)[C@H]1Cc2c([nH]c3ccccc23)[C@H](c2ccc(C(C)C)cc2)N1C(=O)C(=O)c1c[nH]c2ccc(Br)cc12
[1]
  CC50: 9.04 µM
Leishmania donovani
  IC50: 4.44 µM
[2]
  Selectivity Index: 2.04

## COC(=O)[C@@H]1Cc2c([nH]c3ccccc23)[C@H](c2ccc(C)cc2)N1C(=O)C(=O)c1c[nH]c2ccccc12
[1]
  CC50: 27.4 µM
Leishmania donovani
  IC50: 7.37 µM
[2]
  Selectivity Index: 3.72

## COC(=O)[C@H]1Cc2c([nH]c3ccccc23)[C@@H](c2ccc(C(C)C)cc2)N1C(=O)C(=O)c1c[nH]c2ccccc12
[1]
  CC50: 32.6 µM
Leishmania donovani
  IC50: 6.74 µM
[2]
  Selectivity Index: 4.84
